The test system of this assay is Cell line. Put plainly: Parasitaemia for Plasmodium falciparum in human erythrocytes after 3 hrs incubation with 100 uM compound. In kind it is functional. The gist of the method: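 Uninfected RBCs preincubated 3 h at 37 °C with 100 µM compound, washed in RPMI medium, then placed 6 h with RBCs carrying 44–48 h schizonts of synchronized K1 culture (plasmagel and sorbitol synchronization); reinvasion read as resulting parasitemia (%).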

The record followed here is ChEMBL document CHEMBL1138782, “Toward a novel metal-based chemotherapy against tropical diseases. 7. Synthesis and in vitro antimalarial activity of new gold-chloroquine complexes” (J Med Chem, 2004).

As for `CCN(CC)CCCC(C)Nc1ccnc2cc(Cl)ccc12.O=P(O)(O)O.O=P(O)(O)O` (stereo unspecified) [CHLOROQUINE PHOSPHATE], the Parasitemia is on record as 5.67%.
